# Reference: ChEMBL document CHEMBL1221182, “Functional characterization of IRESes by an inhibitor of the RNA helicase eIF4A” (Nat Chem Biol, 2006)
# The source made the active and inactive calls. The calls are words filed in the database; no cut-off is given here.
# Experiments:
# [1] = target: Eukaryotic initiation factor 4A-I (Mus musculus, UniProt P60843); assay: Inhibition of eIF4A-mediated cap-dependent protein synthesis in FF-HCV-Ren mRNA transfected Swiss mouse Krebs2 cell extract by [35S]methionine metabolic labeling study
# Chain of Eukaryotic initiation factor 4A-I (P60843 whole entry): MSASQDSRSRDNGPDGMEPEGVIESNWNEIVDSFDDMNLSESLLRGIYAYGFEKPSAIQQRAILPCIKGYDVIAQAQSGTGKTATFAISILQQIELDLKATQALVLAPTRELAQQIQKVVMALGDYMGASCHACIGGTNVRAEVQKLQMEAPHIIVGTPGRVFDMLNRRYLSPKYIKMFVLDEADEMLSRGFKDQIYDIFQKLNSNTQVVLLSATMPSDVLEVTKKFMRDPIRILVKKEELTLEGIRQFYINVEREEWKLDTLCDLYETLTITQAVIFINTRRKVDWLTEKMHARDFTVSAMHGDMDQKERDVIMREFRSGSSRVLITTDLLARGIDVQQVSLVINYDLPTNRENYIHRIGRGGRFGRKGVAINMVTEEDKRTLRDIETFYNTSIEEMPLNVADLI
# How it was run: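 Cell-free translation in Krebs-2 extracts programmed with capped bicistronic FF-HCV-Ren transcript: cap-dependent firefly cistron, HCV IRES-driven renilla cistron. Final mRNA 5 µg ml⁻¹, K⁺ 100 mM, compound titrated. Controls carry a matched final DMSO level. Products labeled with [³⁵S]methionine, separated by 10% SDS-PAGE, and autoradiographed. Luciferase activities are read by luminometer and expressed relative to vehicle reactions.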
# [2] = tested on: Nucleic Acid; assay: Inhibition of polio virus IRES-mediated translation in Swiss mouse Krebs2 extract transfected with bicistronic mRNA by [35S]methionine metabolic labeling study; settings: Enterovirus C
# How it was run: (§1)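 In vitro translation in Krebs-2 extracts programmed with capped bicistronic transcripts at 5 µg ml⁻¹ mRNA and 100 mM K⁺ final. Firefly and renilla luciferase activities read by luminometer. Alternatively, [³⁵S]methionine-labelled products were run on 10% SDS gels and autoradiographed. Control reactions held the same final DMSO level as the compound reactions.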
# [3] = target: Eukaryotic initiation factor 4A-I (Oryctolagus cuniculus) (UniProt P29562); assay: Inhibition of eIF4A-mediated cap-dependent protein synthesis in rabbit reticulocyte lysate transfected with FF-HCV-Ren mRNA by [35S]methionine metabolic labeling study
# Chain of Eukaryotic initiation factor 4A-I (Oryctolagus cuniculus) (P29562 whole entry): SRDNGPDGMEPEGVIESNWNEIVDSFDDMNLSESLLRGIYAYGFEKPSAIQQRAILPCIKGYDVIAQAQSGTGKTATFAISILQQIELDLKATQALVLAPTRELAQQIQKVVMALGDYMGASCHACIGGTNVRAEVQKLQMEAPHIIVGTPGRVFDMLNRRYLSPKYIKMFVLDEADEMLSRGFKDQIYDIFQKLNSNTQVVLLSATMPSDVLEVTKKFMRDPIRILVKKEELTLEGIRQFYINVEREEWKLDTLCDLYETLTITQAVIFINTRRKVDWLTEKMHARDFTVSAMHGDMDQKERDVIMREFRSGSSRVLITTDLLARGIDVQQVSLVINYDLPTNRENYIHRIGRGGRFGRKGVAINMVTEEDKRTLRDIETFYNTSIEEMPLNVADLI
# How it was run: (§2)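 Rabbit reticulocyte lysate or wheat germ extract translations were run to kit instructions. Control reactions carried the same final DMSO concentration as the compound-containing reactions.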
# [4] = tested on: HeLa; assay: Growth inhibition of human HeLa cells at 80 nM after 24 hrs; assay type: functional, cell-based
# [5] = target: Eukaryotic initiation factor 4A-I (Homo sapiens) (UniProt P60842); assay: Inhibition of eIF4A-mediated helicase activity by helicase assay
# Chain of Eukaryotic initiation factor 4A-I (Homo sapiens) (P60842 whole entry): as the sequence (P60843 whole entry) above
# How it was run: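 Helicase assay used the RNA-1/11 duplex with 0.4 µM recombinant eIF4A_I and 1 mM ATP. Products were separated on gels, dried, and exposed to film at -80 °C for 12 h.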
# [6] = target: Eukaryotic translation initiation factor 4E (Homo sapiens) (UniProt P06730); assay: Inhibition of eIF4E RNA binding activity in presence of 0.6 mM m7GDP at 50 uM
# Chain of Eukaryotic translation initiation factor 4E (Homo sapiens) (P06730 whole entry): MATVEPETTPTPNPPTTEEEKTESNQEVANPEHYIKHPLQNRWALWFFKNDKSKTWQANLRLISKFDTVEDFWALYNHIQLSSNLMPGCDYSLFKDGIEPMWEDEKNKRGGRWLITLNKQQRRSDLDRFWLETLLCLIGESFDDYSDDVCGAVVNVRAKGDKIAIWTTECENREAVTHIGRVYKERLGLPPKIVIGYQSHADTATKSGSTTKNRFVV
# How it was run: (§3)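 Oxidized ³²P cap-labelled CAT mRNA was chemically cross-linked in reactions with 0.9 mM ATP. Protein sources were 1 µg recombinant eIF4A_I, 0.7 µg native eIF4F, or an initiation factor preparation. Competitors were 0.6 mM m⁷GDP or GDP; compound was 50 µM. Samples were RNase A-treated, resolved by SDS-PAGE, and autoradiographed.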
# [7] = target: Eukaryotic initiation factor 4A (Triticum aestivum) (UniProt P41378); assay: Inhibition of eIF4A-mediated cap-dependent protein synthesis in wheat germ extract transfected with FF-HCV-Ren mRNA by [35S]methionine metabolic labeling study; how it was run: as §2
# Chain of Eukaryotic initiation factor 4A (Triticum aestivum) (P41378 whole entry): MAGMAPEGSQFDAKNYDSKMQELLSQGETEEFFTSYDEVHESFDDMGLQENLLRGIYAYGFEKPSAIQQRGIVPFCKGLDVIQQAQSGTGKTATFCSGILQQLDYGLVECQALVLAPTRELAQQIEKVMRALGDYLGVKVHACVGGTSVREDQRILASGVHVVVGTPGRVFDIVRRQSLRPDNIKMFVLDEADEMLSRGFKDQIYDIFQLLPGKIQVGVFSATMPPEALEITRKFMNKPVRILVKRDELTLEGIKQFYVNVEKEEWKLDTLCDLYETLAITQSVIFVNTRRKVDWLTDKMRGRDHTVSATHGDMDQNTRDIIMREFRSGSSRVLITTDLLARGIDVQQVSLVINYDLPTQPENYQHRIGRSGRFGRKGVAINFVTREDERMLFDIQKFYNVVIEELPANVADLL
# [8] = tested on: HeLa; assay: Inhibition of protein synthesis in human HeLa cells at 1 uM after 60 mins by [35S]methionine metabolic labeling study; assay type: functional, cell-based
# [9] = tested on: Triticum aestivum; assay: Inhibition of 48S ribosome complex formation in wheat germ extract in presence of 1 mM GMP-PNP assessed as increase in unbound mRNA at 50 uM; assay type: functional
# How it was run: (§4)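 ³²P-labelled CAT mRNA was incubated 10 min in wheat germ extract or rabbit reticulocyte lysate. Additions were 600 µM cycloheximide, 1 mM GMP-PNP, and 50 µM compound or vehicle. Mixtures were sedimented through 10–30% glycerol gradients at 200,000g for 3.5 h. Fraction radioactivity was measured by scintillation counting.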
# [10] = tested on: Escherichia coli; assay: Inhibition of eIF4A-mediated cap-dependent protein synthesis in Escherichia coli S30 extract transfected with FF-HCV-Ren mRNA at 50 uM by [35S]methionine metabolic labeling study
# [11] = tested on: HeLa; assay: Disruption of polyribosmes in human HeLa cells at 1 uM after 20 mins; assay type: functional, cell-based
# [12] = tested on: HeLa; assay: Inhibition of protein synthesis in human HeLa cells after 50 mins by [35S]methionine metabolic labeling study; assay type: functional, cell-based
# [13] = tested on: Nucleic Acid; assay: Inhibition of PTV-1 IRES-mediated translation in Swiss mouse Krebs2 extract transfected with bicistronic mRNA by [35S]methionine metabolic labeling study; settings: Porcine teschovirus 1; how it was run: as §1
# [14] = tested on: Internal ribosome entry site (IRES); assay: Inhibition of HCV IRES-mediated protein synthesis in FF-HCV-Ren mRNA transfected Swiss mouse Krebs2 cell extract at 50 uM by [35S]methionine metabolic labeling study; settings: Hepacivirus hominis; how it was run: as §1
# [15] = tested on: HeLa; assay: Inhibition of RNA synthesis in human HeLa cells assessed as [3H] Uridine incorporation at 1 uM by scintillation counting; assay type: functional, cell-based
# [16] = tested on: Nucleic Acid; assay: Inhibition of CrPV IRES-mediated translation in Swiss mouse Krebs2 extract transfected with bicistronic mRNA by [35S]methionine metabolic labeling study; how it was run: as §1
# [17] = target: Eukaryotic initiation factor 4A-I (Homo sapiens) (UniProt P60842); assay: Inhibition of eIF4A binding to 32p cap-labeled mRNA at 50 uM; how it was run: as §3
# [18] = target: Eukaryotic initiation factor 4A-I (Mus musculus) (UniProt P60843); assay: Inhibition of eIF4A-mediated cap-dependent translation in Swiss mouse Krebs2 extract transfected with bicistronic mRNA by [35S]methionine metabolic labeling study; how it was run: as §1
# Chain of Eukaryotic initiation factor 4A-I (Mus musculus) (P60843 whole entry): as the sequence (P60843 whole entry) above
# [19] = tested on: HeLa; assay: Inhibition of protein synthesis in human HeLa cells at 1 uM by [35S]methionine metabolic labeling study; assay type: functional, cell-based
# [20] = target: Eukaryotic translation initiation factor 4E (Homo sapiens) (UniProt P06730); assay: Inhibition of eIF4E interaction with mRNA cap structure in presence of 0.6 mM m7 GDP at 50 uM by chemical cross-linking assay; how it was run: as §3
# [21] = target: Eukaryotic initiation factor 4A-I (Mus musculus) (UniProt P60843); assay: Inhibition of eIF4A-mediated cap-dependent protein synthesis in Swiss mouse Krebs2 extract transfected with FF-HCV-Ren mRNA in presence of recombinant eIF4AIf by [35S]methionine metabolic labeling study
# How it was run: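 Krebs-2 translation programmed with FF-HCV-Ren mRNA at 5 µg ml⁻¹ mRNA and 100 mM K⁺ final. Conditions were 0.4 µM compound or 0.004% DMSO, with or without 2.2 µM recombinant eIF4A_If. [³⁵S]methionine products were resolved by SDS-PAGE and autoradiographed. Translational efficiency was taken relative to luciferase from vehicle controls. Three experiments; s.e.m.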
# [22] = target: Eukaryotic initiation factor 4A-I (Homo sapiens) (UniProt P60842); assay: Induction of eIF4A to [alpha-32P]ATP cross linking relative to control
# How it was run: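 [α-³²P]ATP (2.5 µCi) was UV cross-linked to 1 µg recombinant eIF4A_I or 0.7 µg native eIF4F, with 0.5% DMSO or 50 µM compound. Samples were run on SDS-PAGE and autoradiographed at -70 °C for 12 h. Four experiments.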
# [23] = target: Eukaryotic initiation factor 4A-I (Homo sapiens) (UniProt P60842); assay: Inhibition of eIF4A RNA-dependent ATPase activity assessed as rate of ATP hydrolysis
# How it was run: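 Recombinant murine eIF4A_I (4.5 µg) was expressed in E. coli BL21(DE3) and purified by Ni-NTA and Q-Sepharose. It was incubated with 1 µM [γ-³²P]ATP and 2.5 µM poly(U). Hydrolysis was quantified by phosphorimager. Rate was plotted against compound concentration relative to 0.5% DMSO.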
# [24] = tested on: HeLa; assay: Inhibition of DNA synthesis in human HeLa cells assessed as [3H] thymidine incorporation at 1 uM by scintillation counting; assay type: functional, cell-based
# [25] = Inhibition of DED1-mediated helicase activity by helicase assay
# How it was run: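 Helicase assay used the RNA-1/11 duplex with 25 nM Ded1p and 1 mM ATP. Products were separated on gels, dried, and exposed to film at -80 °C for 12 h.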
# [26] = target: Eukaryotic initiation factor 4A-I (Homo sapiens) (UniProt P60842); assay: Inhibition of eIF4A interaction with mRNA cap structure in presence of 0.6 mM m7 GDP at 50 uM by chemical cross-linking assay; how it was run: as §3
# [27] = organism: Oryctolagus cuniculus; assay: Inhibition of 80S ribosome complex formation in rabbit reticulocyte lysate in presence of 600 uM cyclohexamide assessed as increase in unbound mRNA at 50 uM; assay type: functional; how it was run: as §4
# [28] = target: Eukaryotic initiation factor 4A-I (Homo sapiens) (UniProt P60842); assay: Inhibition of eIF4A RNA binding activity in presence of 0.6 mM m7GDP at 50 uM; how it was run: as §3
# [29] = tested on: Nucleic Acid; assay: Inhibition of EMCV IRES-mediated translation in Swiss mouse Krebs2 extract transfected with bicistronic mRNA by [35S]methionine metabolic labeling study; settings: Encephalomyocarditis virus; how it was run: as §1
# [30] = target: Eukaryotic translation initiation factor 4B (Homo sapiens) (UniProt P23588); assay: Inhibition of eIF4B interaction with mRNA cap structure in presence of 0.6 mM m7GDP at 50 uM by chemical cross-linking assay; how it was run: as §3
# Chain of Eukaryotic translation initiation factor 4B (Homo sapiens) (P23588 whole entry): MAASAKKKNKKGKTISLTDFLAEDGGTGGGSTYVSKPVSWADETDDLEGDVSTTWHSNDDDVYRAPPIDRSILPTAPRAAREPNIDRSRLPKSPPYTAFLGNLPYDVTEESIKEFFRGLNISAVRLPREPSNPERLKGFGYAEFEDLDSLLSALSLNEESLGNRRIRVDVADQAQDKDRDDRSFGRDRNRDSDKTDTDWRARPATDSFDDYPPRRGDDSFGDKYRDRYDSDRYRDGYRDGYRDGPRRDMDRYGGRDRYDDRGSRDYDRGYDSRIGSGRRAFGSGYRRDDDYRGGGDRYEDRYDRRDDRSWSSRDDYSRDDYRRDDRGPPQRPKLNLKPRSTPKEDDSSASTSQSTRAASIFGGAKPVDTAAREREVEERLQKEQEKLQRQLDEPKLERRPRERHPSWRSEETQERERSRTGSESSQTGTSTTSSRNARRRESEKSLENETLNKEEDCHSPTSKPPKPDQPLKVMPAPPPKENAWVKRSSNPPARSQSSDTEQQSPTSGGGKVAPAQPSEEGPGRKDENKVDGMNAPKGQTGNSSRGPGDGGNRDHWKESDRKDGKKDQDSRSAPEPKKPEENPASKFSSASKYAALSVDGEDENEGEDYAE
smiles,measurement,setting,value
C[C@H]1C[C@@]2(O[C@H]3C[C@H]4[C@@H]5CC[C@H]6C[C@H](O)[C@H](OC(=O)CCCC(=O)O)C[C@]6(C)[C@H]5[C@@H](O)C[C@]4(C)[C@H]3[C@@]2(C)O)OC1(C)C,IC50,[1],2.6 µM
CC(=O)O[C@H]1C[C@@H]2CC[C@@H]3[C@H]([C@@H](O)C[C@@]4(C)[C@H]3C[C@@H]3O[C@@]5(C[C@H](C)C(C)(C)O5)[C@](C)(O)[C@@H]34)[C@@]2(C)C[C@H]1O,IC50,[1],1.7 µM
C[C@H]1C[C@]2(O[C@H]3C[C@H]4[C@@H]5CC[C@H]6CC(=O)CC[C@]6(C)[C@H]5C(=O)C[C@]4(C)[C@H]3[C@@]2(C)O)OC1(C)C,IC50,[1],> 100 µM
C[C@H]1C[C@]2(O[C@H]3C[C@H]4[C@@H]5CC[C@H]6C[C@H](O)CC[C@]6(C)[C@H]5C(=O)C[C@]4(C)[C@H]3[C@@]2(C)O)OC1(C)C,IC50,[1],> 100 µM
CC(=O)O[C@@H]1CC[C@@]2(C)[C@@H](CC[C@@H]3[C@@H]2[C@@H](OC(C)=O)C[C@@]2(C)[C@H]3C[C@@H]3O[C@]4(C[C@H](C)C(C)(C)O4)[C@](C)(O)[C@@H]32)C1,IC50,[1],> 100 µM
C[C@H]1C[C@]2(O[C@H]3C[C@H]4[C@@H]5CC[C@H]6C[C@H](O)CC[C@]6(C)[C@H]5[C@@H](O)C[C@]4(C)[C@H]3[C@@]2(C)O)OC1(C)C [EPIHIPPURISTANOL],IC50,[1],> 100 µM
C[C@H]1C[C@@]2(O[C@H]3C[C@H]4[C@@H]5CC[C@H]6C[C@H](O)CC[C@]6(C)[C@H]5[C@@H](O)C[C@]4(C)[C@H]3[C@@]2(C)O)OC1(C)C [HIPPURISTANOL],inhibition,[2],Active
same,inhibition,[3],Active
same,inhibition,[4],Active
same,inhibition,[5],Active
same,inhibition,[6],inactive
same,inhibition,[7],Active
same,inhibition,[8],Active
same,inhibition,[9],Active
same,inhibition,[10],Active
same,inhibition,[11],Active
same,inhibition,[12],Active
same,inhibition,[13],Active
same,inhibition,[14],inactive
same,inhibition,[15],Active
same,inhibition,[16],inactive
same,inhibition,[17],Active
same,IC50,[1],0.4 µM
same,inhibition,[18],Active
same,inhibition,[19],Active
same,inhibition,[20],inactive
same,inhibition,[21],Active
same,fold change (FC),[22],2
same,inhibition,[23],Active
same,inhibition,[24],Active
same,inhibition,[25],inactive
same,inhibition,[26],Active
same,inhibition,[27],Active
same,inhibition,[28],Active
same,inhibition,[29],Active
same,inhibition,[30],Active
C[C@H]1C[C@]2(O[C@H]3C[C@H]4[C@@H]5CC[C@H]6C[C@H](O)[C@H](OC(=O)CCCC(=O)O)C[C@]6(C)[C@H]5[C@@H](O)C[C@]4(C)[C@H]3[C@@]2(C)O)OC1(C)C,IC50,[1],35 µM
C[C@H]1C[C@@]2(O[C@H]3C[C@H]4[C@@H]5CC[C@H]6CC(=O)CC[C@]6(C)[C@H]5C(=O)C[C@]4(C)[C@H]3[C@@]2(C)O)OC1(C)C,IC50,[1],52 µM
C[C@H]1C[C@]2(O[C@H]3C[C@H]4[C@@H]5CC[C@H]6C[C@H](O)[C@H](O)C[C@]6(C)[C@H]5[C@@H](O)C[C@]4(C)[C@H]3[C@@]2(C)O)OC1(C)C,IC50,[1],19 µM
